An excerpt weighted towards active compounds, which were near 4.2% of everything screened.
TMEM16A act: TMEM16A chloride channel activators or potentiators, primary screen, cell-based, HTS | 340,000 compounds, 0.3% hits | HEK293 TMEM16A/YFP-H148Q/I152L, iodide quench fluorescence; hits give low values | B-score at 10 µM | Anoctamin-1 (Mus musculus), Q8BHY3;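 active = fluorescence-ratio B-score plate-corrected deviation score at least 3 library SD below zero, with starting fluorescence score within 5 deviations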;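 note: channel opened by trigger with iodide after compound preincubation; score built on the fluorescence ratio of max minus min over baseline; more negative score means more quench and so TMEM16A activation or potentiation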
Target sequence (Q8BHY3 whole entry, looked up): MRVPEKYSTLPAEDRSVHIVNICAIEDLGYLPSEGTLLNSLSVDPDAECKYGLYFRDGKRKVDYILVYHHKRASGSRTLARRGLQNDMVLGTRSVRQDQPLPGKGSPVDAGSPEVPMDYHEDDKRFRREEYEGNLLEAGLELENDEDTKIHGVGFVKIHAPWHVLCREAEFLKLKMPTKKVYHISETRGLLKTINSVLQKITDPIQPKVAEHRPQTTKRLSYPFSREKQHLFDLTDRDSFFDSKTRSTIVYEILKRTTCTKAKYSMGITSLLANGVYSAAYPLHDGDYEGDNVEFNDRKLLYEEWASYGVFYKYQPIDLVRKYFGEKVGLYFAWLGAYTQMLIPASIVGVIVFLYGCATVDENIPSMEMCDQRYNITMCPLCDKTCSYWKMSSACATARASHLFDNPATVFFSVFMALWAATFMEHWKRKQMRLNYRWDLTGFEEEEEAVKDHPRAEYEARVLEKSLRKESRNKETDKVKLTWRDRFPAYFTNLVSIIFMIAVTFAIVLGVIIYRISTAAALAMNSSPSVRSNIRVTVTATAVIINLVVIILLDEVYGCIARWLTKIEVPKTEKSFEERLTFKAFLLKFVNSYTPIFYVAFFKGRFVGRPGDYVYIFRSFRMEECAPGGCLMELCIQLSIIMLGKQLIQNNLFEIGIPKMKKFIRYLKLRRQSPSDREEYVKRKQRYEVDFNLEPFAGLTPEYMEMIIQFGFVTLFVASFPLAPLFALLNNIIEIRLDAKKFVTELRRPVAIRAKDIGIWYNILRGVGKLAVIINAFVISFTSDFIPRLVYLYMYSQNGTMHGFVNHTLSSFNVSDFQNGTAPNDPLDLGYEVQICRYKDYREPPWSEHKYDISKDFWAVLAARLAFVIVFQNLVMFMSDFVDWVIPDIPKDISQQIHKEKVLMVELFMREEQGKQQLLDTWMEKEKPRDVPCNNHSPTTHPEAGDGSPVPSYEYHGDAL
UPR XBP1 act: activators of adaptive XBP1 UPR arm, primary screen, cell-based, CHO-XBP1 luciferase reporter, luminescence, uHTS; IRE1-XBP1 UPR activation; percent of tunicamycin response, DMSO as zero; activation, % at 20 µM; 330,000 compounds, 0.33% hits; AID 463104, 2010;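 active = versus positive control, 20 µM dose yields 30% or more activation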
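incubation = overnight seeding at 37 °C, 6 h compound treatment at 37 °C | assay system = CHO-XBP1 cells stably carrying IRE1-XBP1-driven luciferase reporter | input = 1000 cells per well | detection = luciferase luminescence | dosing = single point, 20 µM final compound, 1% DMSO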
TMEM16A inh: TMEM16A chloride channel inhibitors, primary screen, cell-based, HTS. AID 588511, 2011. Anoctamin-1 (Mus musculus), Q8BHY3. normalized B-score (activity score, 25-100; higher = stronger inhibition) at 10 µM. 310,000 compounds, 1.2% hits. HEK293 TMEM16A/YFP iodide influx fluorescence, ionomycin;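 active = ratio plate-corrected score three or more library SD toward inhibition, starting fluorescence score within five deviations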;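 note: score derived from kinetic fluorescence span divided by baseline fluorescence per well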
UPR CHOP act: activators of apoptotic CHOP UPR arm, primary screen, cell-based, CHO-CHOP luciferase reporter, luminescence, uHTS; UPR activation; percent of tunicamycin response over DMSO baseline; activation, % at 10 µM; 330,000 compounds, 0.34% hits; AID 449763, 2010;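 active = at 10 µM dose, activation of 40% or more, normalized to positive control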
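System: CHO-CHOP luciferase reporter cell line | Buffer or medium: F12 medium containing 10% fetal bovine serum | Doses: One dose, 10 µM in 0.5% DMSO | Times: 6 h compound exposure at 37 °C after overnight seeding | Signal: Luciferase luminescence | Read-out: % activation vs tunicamycin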
Lipid droplet: inhibitors of hepatocyte lipid droplet formation, primary screen, imaging, high-throughput imaging, BODIPY stain; AML12 mouse hepatocytes, oleate lipid droplets; inhibition, % at 6.5 µM; 240,000 compounds, 0.4% hits; AID 1656, 2009;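 active = lipid droplet intensity inhibited by at least 50%, with more than 500 cells counted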
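Assay system: AML12 hepatocytes (mouse) / Also added: 100 µM oleic acid challenge / Times: overnight treatment with compound plus oleate / Detection: high-content imaging of BODIPY-stained droplets and DAPI nuclei / Evaluation: % inhibition of lipid droplet signal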
CHOP inh: inhibitors of CHOP promoter induction, primary screen, cell-based, unfolded protein response, luciferase reporter. AID 2732, 2010. 220,000 compounds, 3.8% hits. CHO-K1 CHOP-promoter luciferase, tunicamycin-induced, 15-18 h. inhibition, % at 10 µM;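 active = compounds that reduced the stress-induced luciferase reporter signal by more than about 70% of percent inhibition, limit read from the data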
UPR CHOP confirm: activators of apoptotic CHOP UPR arm, confirmation, cell-based, CHO-CHOP luciferase reporter, single concentration. shares compounds with UPR CHOP act. CHO-CHOP cells, CHOP-luciferase reporter luminescence; percent of tunicamycin response, DMSO as zero. activation, % at 10 µM. 1,000 compounds, 64% hits; in the data active = activation above about 33%
Large screens that a line does not name were inactive (follow-up assays come after a bar, where shown).

O=C(C[C@H]1C[C@H](C(=O)N2CCCCC2)[C@@]2(CCc3ccccc3)c3[nH]c4ccc(Cl)cc4c3CCN2C1=O)NCCN1CCOCC1	UPR CHOP act 52 (no result: TMEM16A act, TMEM16A inh, Lipid droplet, CHOP inh) | UPR CHOP confirm inactive
CCOC(=O)c1cnc(-n2nc(C)cc2C)nc1Nc1ccccc1OC	none (no result: TMEM16A act, UPR XBP1 act, TMEM16A inh, UPR CHOP act, Lipid droplet)
N#C/C(=N/Nc1ccccc1[N+](=O)[O-])C(N)=S	none
Cc1cc(SCC(=O)N/N=C/c2ccc(O)c(O)c2)nc2ccccc12	UPR XBP1 act 59, UPR CHOP act 108 (no result: CHOP inh) | UPR CHOP confirm 42
CCc1ccc(CNC(=O)CCc2cn(C)c3ccccc23)cc1	none (no result: CHOP inh)
O=C(NN1C(=O)c2ccccc2C1=O)C1C2CCCCC21 (stereo not given)	none
COc1ccc(C2=NOC(C(=O)NC(C)C)C2)cc1 (stereo not given)	none (no result: Lipid droplet)
CCCc1nc2ccccc2c(C(=O)OCC(=O)NCc2ccc3c(c2)OCO3)c1CC	none
O=C(COc1cc2oc(=O)c3c(c2cc1Cl)CCC3)NCCN1CCOCC1	none (no result: CHOP inh)
O=C(N/N=C/c1ccc(O)c(O)c1)c1cc(-c2ccccc2)nc2ccccc12	UPR XBP1 act 34, UPR CHOP act 99 (no result: CHOP inh) | UPR CHOP confirm inactive
Cc1ccccc1OCCC(=O)OCC(=O)c1c(N)n(CC(C)C)c(=O)n(C)c1=O	none (no result: CHOP inh)
S=C1SCN(CC2CC2)CN1CC1CC1	UPR CHOP act 82 | UPR CHOP confirm 86
CCOC(=O)c1c(-c2ccc(-c3ccccc3)cc2)csc1NC(=O)CNCCN(C)C	UPR CHOP act 42 (no result: Lipid droplet, CHOP inh) | UPR CHOP confirm 119
O=c1/c(=C/c2ccc(O)c([N+](=O)[O-])c2)sc2nc3ccccc3n12	none (no result: UPR XBP1 act, TMEM16A inh, UPR CHOP act)
CC(C)(C)N/C=C(\C#N)S(=O)(=O)c1ccc(Br)cc1	none
N=C1N(/N=C/c2ccccc2)C(=Nc2ccccc2)C(=S)N1c1ccccc1	UPR CHOP act 76 | UPR CHOP confirm inactive
O=C(c1ccc(Cn2cc([N+](=O)[O-])cn2)o1)N1N=C(C(F)F)CC1(O)C(F)F (stereo not given)	none
CC1=NN(c2cccc(C(=O)O)c2)C(=O)/C1=C\C=C/c1ccccc1	UPR CHOP act 95, CHOP inh 93 (no result: TMEM16A act, TMEM16A inh) | UPR CHOP confirm 130
COc1ccc(OCC(O)Cn2cnc(-c3ccc(Br)cc3)c2)cc1 (stereo not given)	none
O=C(CCc1ccccc1)OCCOC(=O)CCc1ccccc1	none (no result: CHOP inh)
Cc1cc(SCC(=O)N/N=C/c2ccc(O)c(O)c2)c(C)cc1Br	UPR CHOP act 57 | UPR CHOP confirm inactive
Oc1ccc(/C=N/N2CCN(C3c4ccccc4-c4ccccc43)CC2)cc1O	UPR CHOP act 102, CHOP inh 91 | UPR CHOP confirm 53
CCOC(=O)C1=C(CCl)NC(=O)NC1c1ccc2c(c1)OCO2 (stereo not given)	UPR CHOP act 44 (no result: CHOP inh) | UPR CHOP confirm 37
[O-][n+]1c(/C=C/c2ccccc2)ccc2ccccc21	UPR CHOP act 127 (no result: CHOP inh) | UPR CHOP confirm inactive
Cc1ccc(CN2CCN(/N=C/c3ccc(O)c(O)c3)CC2)cc1	UPR CHOP act 147 (no result: Lipid droplet, CHOP inh) | UPR CHOP confirm 106
CCCN(CCC)S(=O)(=O)c1ccc(NC(=O)Cc2cccs2)cc1	none
COc1ccc(CC2=CC(=O)c3ccccc3C2=O)cc1	UPR CHOP act 187 (no result: CHOP inh) | UPR CHOP confirm 191
CC(C)CN(C(=O)Cn1c(C(F)(F)F)nc2ccccc21)c1c(N)n(Cc2ccccc2)c(=O)[nH]c1=O	none (no result: UPR XBP1 act, TMEM16A inh, UPR CHOP act, Lipid droplet, CHOP inh)
O=C(COC(=O)c1ccccc1C(=O)c1ccc(Cl)c([N+](=O)[O-])c1)NC1CCCCCC1	UPR CHOP act 85, CHOP inh 93 | UPR CHOP confirm 36
NC(=O)c1ccc(OCC(F)(F)C(F)(F)C(F)(F)C(F)(F)C(F)(F)C(F)F)cc1	none (no result: Lipid droplet)
Oc1ccc(Br)cc1/C=N/NC(=S)NCCc1ccccc1	none (no result: CHOP inh)
Cc1c(/C=N/Nc2nc3ccccc3[nH]2)c2ccccc2n1C	UPR CHOP act 320 | UPR CHOP confirm inactive
Cc1cc(NC(=O)C(C)SCC(=O)OCc2ccc(Cl)cc2Cl)no1 (stereo not given)	none (no result: TMEM16A inh, Lipid droplet, CHOP inh)
O=C1ON=C(c2ccc(Cl)cc2)/C1=C/c1ccc(O)cc1	UPR CHOP act 107 (no result: TMEM16A act) | UPR CHOP confirm inactive
O=C(Nc1ccc(Cl)cc1)/C(=C/c1cccc(O)c1)c1nc2ccccc2s1	UPR CHOP act 114, CHOP inh 107 | UPR CHOP confirm 62
Cn1c(=NC(=O)CCl)sc2ccccc21	UPR CHOP act 41 (no result: Lipid droplet, CHOP inh) | UPR CHOP confirm inactive
COc1ccc(CNC(=O)COc2ccc(C(=O)c3ccc(F)cc3)cc2)cc1	UPR CHOP act 56 | UPR CHOP confirm inactive
CC(c1ccccc1)n1c(SCC(=O)Nc2ccccc2)n[nH]c1=O (stereo not given)	none (no result: CHOP inh)
CCCCC(CC)CN=C(N)NC(N)=NCCCCCCN=C(N)NC(N)=NCC(CC)CCCC (stereo not given)	TMEM16A act -26, UPR CHOP act 54 (no result: Lipid droplet, CHOP inh) | UPR CHOP confirm 38
COc1ccc(C(=O)Cn2c(C)nc([N+](=O)[O-])c2Br)cc1	none
Cc1ccc(N(CCC(=O)O)S(=O)(=O)c2ccccc2)cc1	none
CCOC(=O)c1ccc(N=c2sc(C(=O)OC)cc(=O)n2Cc2ccco2)cc1	UPR CHOP act 41 | UPR CHOP confirm inactive
CC(=O)N1CCN(c2ccccc2NC(=O)COc2cc(C)ccc2C(C)C)CC1	none
C/C(=N\NC(=O)c1ccccc1F)c1ccc2c(c1)Nc1ccccc1S2	none
O=S(=O)(Nc1cccc2ncccc12)c1cccs1	UPR CHOP act 49 (no result: CHOP inh) | UPR CHOP confirm inactive
